Measured values from ChEMBL document CHEMBL3085690, “Naturally occurring antimicrobial peptide OH-CATH30 selectively regulates the innate immune response to protect against sepsis” (J Med Chem, 2013).
The source made the active and inactive calls. The calls are words filed in the database; no cut-off is given here. Peptide text beside a SMILES is read from it.

Legend:
[1] = test system: BMDM; assay: Induction of CXCL3 mRNA up-regulation in mouse BMDM at 20 ug/ml after 3 hrs by qRT-PCR analysis; type: functional
Method in brief: (§1)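 Murine BMDMs stimulated with peptide, then target mRNA quantified by qRT-PCR. Expression normalized to GAPDH, with untreated cells set to 1.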

[2] = test system: BMDM; assay: Increase of IL-10 protein level in mouse BMDM at 20 ug/ml after 18 hrs by ELISA; type: functional
Method in brief: (§2)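 Bone marrow-derived macrophages (RPMI 1640, 10% FCS, 20% L929-conditioned medium) stimulated with peptide for 18 h. Cytokines and chemokines in culture supernatant quantified by sandwich ELISA. Mean ± SD from three independent experiments, unpaired t test.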

[3] = test system: Mus musculus; assay: Stimulation of innate immune response in Kunming mouse infected with Pseudomonas aeruginosa ATCC 27853 assessed as reduction of bacterial burden in peritoneal lavage by measuring survival rate at 10 mg/kg, ip administered 5 hrs before bacterial infection measured up to 7 days; type: functional, organism-based; set-up: dose 10 mg/kg
Method in brief: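 Peptide at 10 mg/kg ip was given 5 h before ip challenge with E. coli 25922 (2.5 × 10^8 CFU), P. aeruginosa 27853 (8 × 10^7 CFU) or S. aureus 25923 (2 × 10^8 CFU) per mouse. Viable bacteria were counted in peritoneal lavage collected in 2 mL of cold saline (n = 7, 6 and 8 respectively; unpaired t test). Survival was recorded for up to 7 days.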

[4] = test system: Mus musculus; assay: Stimulation of innate immune response in Kunming mouse assessed as protection against CLP-induced mortality by measuring survival rate at 10 mg/kg, ip administered 12 hrs before bacterial infection measured up to 7 days; type: functional; conditions: route intraperitoneal
[5] = test system: Mus musculus; assay: Stimulation of innate immune response in Kunming mouse assessed as protection against Escherichia coli ATCC 25922-induced mortality by measuring survival rate at 10 mg/kg, ip administered 24 hrs before bacterial infection measured up to 7 days; type: functional, organism-based; set-up: dose 10 mg/kg
Method in brief: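 Female Kunming mice were challenged ip with E. coli 25922 at 2.5 × 10^8 CFU/mouse (n = 10). Peptide at 10 mg/kg in sterile saline was given ip at −24 h or +3 h relative to inoculation. Mice were monitored every 6 h and mortality was recorded for up to 7 days, with humane end points. Survival curves were compared by log-rank test.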

[6] = target: Transcription factor p65 (Mus musculus) (UniProt Q04207); assay: Activation of NFkappaB p65 in mouse BMDM assessed as phosphorylation at 10 ug/ml after 15 to 30 mins by Western blotting
Method in brief: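 BMDMs came from mouse bone marrow cultured in RPMI 1640 with 10% FCS and 20% L929-conditioned medium. After treatment, lysates were run on 10% SDS−PAGE, transferred to PVDF, blocked with 5% BSA, and probed for phospho-p65. Detection used an HRP anti-rabbit IgG secondary and chemiluminescence.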

[7] = Increase of CXCL2 production in mouse BMDM after 6 hrs by ELISA in presence of NFkappaB inhibitor Bay11-7082; type: functional
[8] = Increase of CXCL2 production in mouse BMDM after 6 hrs by ELISA in presence of p38 MAPK inhibitor SB-202190; type: functional
[9] = test system: RAW264.7; assay: Inhibition of LPS-induced nitric oxide production in mouse RAW264.7 cells 2 to 50 ug/ml after 6 hrs by ELISA; type: functional, cell-based
[10] = test system: RAW264.7; assay: Inhibition of LPS-induced IL-6 production in mouse RAW264.7 cells 2 to 50 ug/ml after 6 hrs by ELISA; type: functional, cell-based
[11] = test system: Mus musculus; assay: Stimulation of innate immune response in bacteria infected Kunming mouse assessed as eradicate invading bacteria at 10 mg/kg, ip after 8 hrs; type: functional, organism-based; set-up: dose 10 mg/kg
[12] = test system: Mus musculus; assay: Stimulation of innate immune response in Kunming mouse assessed as increase of monocytes/macrophages in peritoneal lavage at 10 mg/kg, ip after 5 hrs; type: functional, organism-based; set-up: dose 10 mg/kg
Method in brief: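 Female Kunming mice were given peptide ip at 10 mg/kg. At 5 h, peritoneal cells were recovered by lavage with 2 mL PBS and counted. Cells were stained with anti-F4/80-PE and GR1-FITC for 30 min at room temperature and typed by flow cytometry: neutrophils GR1+/F4/80−, resident monocytes/macrophages GR1−/F4/80+, inflammatory monocytes GR1+/F4/80+. Data are mean ± SD from three mice, unpaired t test.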

[13] = test system: Mus musculus; assay: Stimulation of innate immune response in Kunming mouse infected with Pseudomonas aeruginosa ATCC 27853 assessed as effect on CXCL2 production in peritoneal lavage at 10 mg/kg, ip after 3 hrs by ELISA; type: functional, organism-based; set-up: dose 10 mg/kg
Method in brief: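 Mice were pretreated ip with peptide at 10 mg/kg 5 h before ip challenge with P. aeruginosa 27853 at 8 × 10^7 CFU/mouse. CCL2 and CXCL2 were measured in peritoneal lavage collected 3 h after inoculation. TNF-α and IL-6 were measured in serum collected 5 h after inoculation. All were read by ELISA; data are mean ± SD from four mice, unpaired t test.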

[14] = test system: Mus musculus; assay: Stimulation of innate immune response in Kunming mouse infected with Pseudomonas aeruginosa ATCC 27853 assessed as effect on TNFalpha production in peritoneal lavage at 10 mg/kg, ip after 5 hrs by ELISA; type: functional, organism-based; set-up: dose 10 mg/kg
[15] = test system: Mus musculus; assay: Stimulation of innate immune response in Kunming mouse assessed as increase of IL-1Ra level in peritoneal lavage at 10 mg/kg, ip after 5 hrs; type: functional, organism-based; set-up: dose 10 mg/kg
Method in brief: (§3)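 Female Kunming mice (18−22 g) received a single ip injection of peptide at 10 mg/kg in sterile saline. Peritoneal lavage was collected in 2 mL of cold sterile saline 5 h later, and cytokines and chemokines were measured by ELISA. Data are mean ± SD from four mice, compared by unpaired t test.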

[16] = test system: Mus musculus; assay: Stimulation of innate immune response in Kunming mouse assessed as increase of CXCL1 level in peritoneal lavage at 10 mg/kg, ip after 5 hrs; type: functional, organism-based; set-up: dose 10 mg/kg; method in brief: as §3
[17] = test system: RAW264.7; assay: Induction of H2O2 production in mouse RAW264.7 cells; type: functional, cell-based
[18] = test system: RAW264.7; assay: Induction of phagocytic activity in mouse RAW264.7 cells using fluorescently labeled Escherichia coli up to 2 hrs by fluorescent assay; type: functional, cell-based
[19] = Cytotoxicity against mouse BMDM at 5 to 20 ug/ml by MTT assay
[20] = Increase of IL-10 protein level in mouse BMDM at 10 ug/ml after 18 hrs by ELISA; type: functional; method in brief: as §2
[21] = Increase of IL-1Ra protein level in mouse BMDM at 10 ug/ml after 18 hrs by ELISA; type: functional; method in brief: as §2
[22] = test system: BMDM; assay: Increase of CCL2 protein level in mouse BMDM at 20 ug/ml after 18 hrs by ELISA; type: functional; method in brief: as §2
[23] = test system: BMDM; assay: Increase of CXCL2 protein level in mouse BMDM at 20 ug/ml after 18 hrs by ELISA; type: functional; method in brief: as §2
[24] = test system: BMDM; assay: Increase of CXCL1 protein level in mouse BMDM at 20 ug/ml after 18 hrs by ELISA; type: functional; method in brief: as §2
[25] = test system: BMDM; assay: Increase of IL-1Ra protein level in mouse BMDM at 20 ug/ml after 18 hrs by ELISA; type: functional; method in brief: as §2
[26] = Induction of IL-17alpha mRNA up-regulation in mouse BMDM at 20 ug/ml after 3 hrs by qRT-PCR analysis relative to control; type: functional; method in brief: as §1

Chain of Transcription factor p65 (Mus musculus) (Q04207 whole entry): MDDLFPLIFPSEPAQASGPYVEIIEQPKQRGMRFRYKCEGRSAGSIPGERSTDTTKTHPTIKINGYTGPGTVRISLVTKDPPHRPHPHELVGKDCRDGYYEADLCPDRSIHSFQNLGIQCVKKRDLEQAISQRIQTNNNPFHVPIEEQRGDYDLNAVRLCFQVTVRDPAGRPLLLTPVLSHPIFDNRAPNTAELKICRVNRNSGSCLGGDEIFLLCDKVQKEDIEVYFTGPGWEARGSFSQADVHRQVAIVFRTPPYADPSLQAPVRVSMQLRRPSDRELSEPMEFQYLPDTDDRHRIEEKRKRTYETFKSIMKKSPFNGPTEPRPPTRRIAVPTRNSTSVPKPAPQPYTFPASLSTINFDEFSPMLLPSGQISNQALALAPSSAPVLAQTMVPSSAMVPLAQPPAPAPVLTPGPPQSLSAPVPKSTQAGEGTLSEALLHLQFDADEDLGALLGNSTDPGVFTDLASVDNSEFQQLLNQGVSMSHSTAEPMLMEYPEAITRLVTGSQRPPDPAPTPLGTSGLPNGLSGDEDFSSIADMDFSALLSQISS

Compound: CC[C@H](C)[C@H](NC(=O)[C@@H](NC(=O)[C@H](CCCNC(=N)N)NC(=O)[C@@H]1CCCN1C(=O)[C@H](CCCCN)NC(=O)[C@H](CCCCN)NC(=O)[C@H](Cc1ccccc1)NC(=O)[C@H](Cc1ccccc1)NC(=O)[C@H](CCCCN)NC(=O)[C@H](CCCCN)NC(=O)[C@H](C)NC(=O)[C@H](CCCNC(=N)N)NC(=O)[C@H](CCCCN)NC(=O)[C@H](CCCCN)NC(=O)[C@@H](NC(=O)[C@H](CO)NC(=O)[C@H](CC(N)=O)NC(=O)[C@H](CCCCN)NC(=O)[C@H](CC(C)C)NC(=O)[C@H](CCCCN)NC(=O)[C@H](CCCCN)NC(=O)[C@H](Cc1ccccc1)NC(=O)[C@H](Cc1ccccc1)NC(=O)[C@@H](N)CCCCN)C(C)C)C(C)C)C(=O)NCC(=O)N[C@H](C(=O)N[C@@H](CO)C(=O)N[C@H](C(=O)N1CCC[C@H]1C(=O)N[C@@H](Cc1ccccc1)C(=O)O)[C@@H](C)CC)C(C)C (H-KFFKKLKNSVKKRAKKFFKKPRVIGVSIPF-OH)
- Activity [1]: Active
- Activity [2]: Active
- Activity [3]: Active
- survival at 10 mg/kg [4]: 70%
- Activity [5]: Active
- Activity [6]: inactive
- Activity [7]: 1000 pg/mL
- Activity [8]: 464.9 pg/mL
- inhibition [9]: Active
- inhibition [10]: Active
- Activity [11]: inactive
- Activity [12]: Active
- Activity [13]: Active
- Activity [14]: inactive
- Activity [15]: Active
- Activity [16]: Active
- Activity [17]: inactive
- Activity [18]: inactive
- Activity [19]: Non-toxic
- Activity [20]: 156 pg/mL
- Activity [21]: 232 pg/mL
- Activity [22]: Active
- Activity [23]: Active
- Activity [24]: Active
- Activity [25]: Active
- fold change (FC) [26]: 51
